Publication PMC5481492 (Chemico-biological interactions, 2016)
Like-named read-outs stand apart in the source and are kept apart here.

Tests used:
horse liver ADH1E S48T [1] = target: T1, horse liver ADH1E S48T (Equus caballus, UniProt P00327, S49T); test: Steady-state kinetics, S48T enzyme; assay type: biochemical
horse liver ADH1E S48A = horse liver ADH1E S48A (Equus caballus, UniProt P00327, S49A); test: Steady-state kinetics, S48A enzyme; assay type: biochemical; conditions: pH 8.0, 25 °C
horse liver ADH1E F93A [2] = target: T2, horse liver ADH1E F93A (Equus caballus, UniProt P00327, F94A); test: Steady-state kinetics, F93A enzyme; assay type: biochemical; conditions: for Ratio of V/Km for (R)- to (S)-enantiomers: enantioselectivity
[3] = target: T3, horse liver ADH1E S48T/F93A (Equus caballus, UniProt P00327, F94A/S49T); test: Steady-state kinetics, S48T/F93A enzyme; assay type: biochemical; conditions: for Increase of the R/S ratio (inversion of enantioselectivity) as compared to wild-type enzyme: S48T/F93A relative to wild-type; for Ratio of V/Km for (R)- to (S)-enantiomers: enantioselectivity
horse liver ADH1E F93A [4] = target: T2, horse liver ADH1E F93A; test: Transient; assay type: biochemical; conditions: for K m (transient reaction) / k max (transient oxidation): pH 8.0, 25 °C, 2 mM NAD+
[5] = target: T4, horse liver ADH1E (EqADH1E), wild-type (Equus caballus, UniProt P00327); conditions: pH 8.0, 25 °C; cited from earlier work
[6] = target: T3, horse liver ADH1E S48T/F93A; test: Transient; assay type: biochemical; conditions: pH 8.0, 25 °C; 2 mM NAD+ (oxidation) or stoichiometric NADH (reduction)
Method in brief: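 Stopped-flow (three-syringe, 2.5 ms dead time) at 25 °C in 33 mM sodium phosphate, 0.25 mM EDTA, pH 8.0. Enzyme at 6–15 μN (active sites) was mixed with 2 mM NAD⁺ and varied alcohol (oxidation), or with NADH equal to the enzyme concentration and varied carbonyl compound (reduction). A328 bursts (Δε 5500 M⁻¹cm⁻¹) were fitted as first-order; rate constants were analysed against substrate concentration.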

[7] = target: T4, horse liver ADH1E (EqADH1E), wild-type; conditions: value in parentheses; cited from earlier work
[8] = target: T3, horse liver ADH1E S48T/F93A; test: Inhibition of ethanol oxidation, S48T/F93A enzyme; assay type: biochemical
[9] = target: T4, horse liver ADH1E (EqADH1E), wild-type; conditions: cited from earlier work
[10] = target: T4, horse liver ADH1E (EqADH1E), wild-type; test: Steady-state kinetics, wild-type enzyme; assay type: biochemical; conditions: enantioselectivity
horse liver ADH1E S48T [11] = target: T1, horse liver ADH1E S48T; test: Inhibition of ethanol oxidation, S48T enzyme; assay type: biochemical
horse liver ADH1E F93A [12] = target: T2, horse liver ADH1E F93A; test: Inhibition of ethanol oxidation, F93A enzyme; assay type: biochemical
[13] = pH 8.0, 25 °C, both substrates varied
[14] = read-out: Inhibition constant for coenzyme (Kia NAD+, Kiq NADH), pH 8.0, 25 °C
[15] = competitive against ethanol, pH 8.0, 25 °C

T3 sequence (P00327 whole entry S49T/F94A): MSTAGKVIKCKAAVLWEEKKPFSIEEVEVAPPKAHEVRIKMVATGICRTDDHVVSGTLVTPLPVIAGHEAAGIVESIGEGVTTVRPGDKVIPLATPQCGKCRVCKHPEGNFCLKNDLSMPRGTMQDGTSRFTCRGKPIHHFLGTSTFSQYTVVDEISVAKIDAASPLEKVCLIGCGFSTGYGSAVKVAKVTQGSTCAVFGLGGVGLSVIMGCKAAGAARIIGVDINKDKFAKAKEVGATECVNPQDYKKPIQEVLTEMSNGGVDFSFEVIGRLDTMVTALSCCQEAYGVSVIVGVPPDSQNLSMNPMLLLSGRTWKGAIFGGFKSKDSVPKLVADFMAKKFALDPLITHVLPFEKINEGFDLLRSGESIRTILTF
T2 sequence (P00327 whole entry F94A): as the sequence (P00327 whole entry S49T/F94A) above, with T49S counted along it
T4 sequence (P00327 whole entry): as the sequence (P00327 whole entry S49T/F94A) above, with T49S, A94F counted along it
T1 sequence (P00327 whole entry S49T): as the sequence (P00327 whole entry S49T/F94A) above, with A94F counted along it
horse liver ADH1E S48A, sequence (P00327 whole entry S49A): as the sequence (P00327 whole entry S49T/F94A) above, with T49A, A94F counted along it

For `NC(=O)C1=CN([C@@H]2O[C@H](COP(=O)(O)OP(=O)(O)OC[C@H]3O[C@@H](n4cnc5c(N)ncnc54)[C@H](O)[C@@H]3O)[C@@H](O)[C@H]2O)C=CC1` [NADH], the “Michaelis constant for coenzyme (Ka NAD+, Kq NADH)” value (“Michaelis constant for coenzyme” below) (horse liver ADH1E S48T [1]; [13]) was 6.3 µM, the Ki (horse liver ADH1E S48T [1]; [14]) was 0.57 µM and the “Michaelis constant for coenzyme” value (horse liver ADH1E S48A; both substrates varied) was 44 µM. For the same molecule, the Ki (horse liver ADH1E S48A; read-out: Inhibition constant for coenzyme (Kia NAD+, Kiq NADH)) was 21 µM, the “Michaelis constant for coenzyme” value (horse liver ADH1E F93A [2]; [13]) was 1.9 µM and the Ki (horse liver ADH1E F93A [2]; [14]) was 0.036 µM. The “Michaelis constant for coenzyme” value [3, 13] was 5.0 µM, the Ki [3, 14] was 0.054 µM and the “Rate constant for binding of NADH” value (horse liver ADH1E F93A [4]; transient kinetics, stated in a paragraph on the F93A and S48T/F93A enzymes) was 1e+07 M⁻¹ s⁻¹. The “Michaelis constant for coenzyme” value [5] was 5.8 µM.
With `CCO` [ethanol] the “Turnover number (V1/Et ethanol oxidation, V2/Et acetaldehyde reduction)” value (horse liver ADH1E S48T [1]; pH 8.0, 25 °C) was 1.7 s⁻¹, the “Turnover number (V1/Et ethanol oxidation, V2/Et acetaldehyde reduction)” value (horse liver ADH1E S48A) was 0.01 s⁻¹ and the “Catalytic efficiency (V1/EtKb, V2/EtKp)” value (horse liver ADH1E F93A [2]; pH 8.0, 25 °C) was 1.7 mM⁻¹ s⁻¹. The “Turnover number (V1/Et ethanol oxidation, V2/Et acetaldehyde reduction)” value (horse liver ADH1E F93A [2]; pH 8.0, 25 °C) was 0.35 s⁻¹, the “Turnover number (V1/Et ethanol oxidation, V2/Et acetaldehyde reduction)” value ([3]; pH 8.0, 25 °C) was 0.29 s⁻¹ and the “K m (transient reaction)” value [6] was 38 mM. For the same molecule, the “k max (transient oxidation or reduction)” value [6] was 72 s⁻¹, the “K m (transient reaction)” value (horse liver ADH1E F93A [4]) was 26 mM and the “k max (transient oxidation)” value (horse liver ADH1E F93A [4]) was 22 s⁻¹. For the same molecule, the “Catalytic efficiency (V1/EtKb, V2/EtKp)” value [5] was 10 mM⁻¹ s⁻¹, the “Turnover number (V1/Et ethanol oxidation, V2/Et acetaldehyde reduction)” value [5] was 3.5 s⁻¹ and the “K m (transient reaction)” value [7] was 4.1 mM. The “k max (transient oxidation or reduction)” value [7] was 180 s⁻¹.
For `CC[C@H](C)O` [(S)-2-Butanol, (S)-2-butanol], the “K m (transient reaction)” value [6] was 4.9 mM, the “k max (transient oxidation or reduction)” value [6] was 16 s⁻¹ and the “K m (transient reaction)” value (horse liver ADH1E F93A [4]) was 1.3 mM. For the same molecule, the “k max (transient oxidation)” value (horse liver ADH1E F93A [4]) was 29 s⁻¹ and the “k max (transient oxidation or reduction)” value [7] was 2.5 s⁻¹.
In the case of `c1cn[nH]c1` [Pyrazole, pyrazole], the Type of inhibition [8] is listed as “competitive inhibitor against varied concentrations of ethanol”, the Ki [8, 15] is listed as 8.1 µM and the Ki [9] is listed as 0.2 µM.
For `CC[C@@H](C)O` [(R)-2-Butanol, (R)-2-butanol], the “K m (transient reaction)” value [6] was 26 mM, the “k max (transient oxidation or reduction)” value [6] was 130 s⁻¹ and the “K m (transient reaction)” value (horse liver ADH1E F93A [4]) was 1.2 mM. For the same molecule, the “k max (transient oxidation)” value (horse liver ADH1E F93A [4]) was 44 s⁻¹ and the “k max (transient oxidation or reduction)” value [7] was 15 s⁻¹.
With `CCC(C)O` (centres unmarked) [2-Butanol, 2-butanol] the “Ratio of V/Km for (R)- to (S)-enantiomers” value (“Ratio of V/Km” for short) [10] was 0.45, the “Ratio of V/Km” value (horse liver ADH1E S48T [1]; enantioselectivity) was 0.88 and the “Ratio of V/Km” value (horse liver ADH1E F93A [2]) was 1.1. For the same molecule, the “Increase of the R/S ratio (inversion of enantioselectivity) as compared to wild-type enzyme” value [3] was 10 fold and the “Ratio of V/Km” value [3] was 4.3.
Work on `OCC(F)(F)F` [trifluoroethanol, 2,2,2-trifluoroethanol] yielded a Ki (horse liver ADH1E S48T [11]) of 98 µM, a Ki (horse liver ADH1E F93A [12]) of 53 µM and a Ki [8] of 600 µM. For the same molecule, the Type of inhibition [8] was “uncompetitive inhibitor against varied concentrations of NAD^+” and the Ki [9, 15] was 8.4 µM.
With `CC(O)c1ccccc1` (centres unmarked) [sec-Phenethyl alcohol, sec-phenethyl alcohol] the “Ratio of V/Km” value [10] was 0.067, the “Ratio of V/Km” value (horse liver ADH1E F93A [2]) was 0.34 and the “Increase of the R/S ratio (inversion of enantioselectivity) as compared to wild-type enzyme” value [3] was 190 fold. For the same molecule, the “Ratio of V/Km” value [3] was 13.
